From ChEMBL document CHEMBL2311429, “Design, synthesis and crystallographic analysis of nitrile-based broad-spectrum peptidomimetic inhibitors for coronavirus 3C-like proteases” (Eur J Med Chem, 2013)
Activity calls are given as the source filed them. The calls are words filed in the database; no cut-off is given here.

Key:
Caspase-3 (Homo sapiens) = target: T1, Caspase-3 (Homo sapiens) (UniProt P42574); assay: Inhibition of caspase3 (unknown origin) using Ac-DEVD-pNA as substrate at 0.5 to 256 uM after 90 mins by spectrophotometry
T1 sequence (whole entry): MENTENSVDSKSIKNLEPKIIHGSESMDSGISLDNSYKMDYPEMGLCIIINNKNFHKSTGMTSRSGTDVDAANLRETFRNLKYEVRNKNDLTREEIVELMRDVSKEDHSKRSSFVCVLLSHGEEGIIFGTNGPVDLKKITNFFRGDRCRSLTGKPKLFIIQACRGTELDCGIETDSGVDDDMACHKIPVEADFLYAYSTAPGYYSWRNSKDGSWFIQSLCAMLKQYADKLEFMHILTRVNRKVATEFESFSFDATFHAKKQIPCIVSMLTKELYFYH

[1] = Inhibition of human coronavirus HKU1 3C-like protease pretreated for 5 mins before substrate addition by fluorimetry
How it was run: (§1)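 3CL protease (0.5-1 μM) preincubated 5 min with inhibitor (0.5-256 μM), then 35 μM fluorescent-protein substrate added; cleavage followed by fluorescence. IC50 from four-parameter logistic fit of activity versus inhibitor concentration.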

[2] = Inhibition of human coronavirus […] 3C-like protease pretreated for 5 mins before substrate addition by fluorimetry; parameters: species or system Human coronavirus 229E; how it was run: as §1
[3] = Inhibition of human coronavirus OC43 3C-like protease pretreated for 5 mins before substrate addition by fluorimetry; how it was run: as §1
[4] = Inhibition of […] bronchitis virus 3C-like protease pretreated for 5 mins before substrate addition by fluorimetry; how it was run: as §1
[5] = target: Replicase polyprotein 1ab (Severe acute respiratory syndrome-related coronavirus, UniProt P0C6X7); assay: Inhibition of SARS coronavirus 3C-like protease pretreated for 5 mins before substrate addition by fluorimetry

Which results are given for `CC(C)C[C@H](NC(=O)[C@@H](NC(=O)[C@H](C)NC(=O)OCc1ccccc1)C(C)C)C(=O)N[C@H](C#N)CCC(N)=O`?
inhibition (Caspase-3 (Homo sapiens)): inactive; IC50 [1]: 1300 nM; IC50 [2]: 1300 nM; IC50 [3]: 1300 nM; IC50 [4]: 1300 nM

Which IC50 [5] does the source give for `Cc1cc(C(=O)N[C@@H](C)C(=O)N[C@H](C(=O)N[C@@H](CC(C)C)C(=O)N[C@H](C#N)CCC(N)=O)C(C)C)no1` here?
Its IC50 is 49000 nM.

For `CC(C)C[C@H](NC(=O)[C@@H](NC(=O)[C@H](C)NC(=O)[C@H](CO)NC(=O)[C@@H](NC(=O)OCc1ccccc1)[C@@H](C)O)C(C)C)C(=O)N[C@H](C#N)CCC(N)=O`, which IC50 [5] is on record?
The IC50 was 39000 nM.
